# Active and inactive are the calls of the source. The calls are words filed in the database; no cut-off is given here.
# Experiments:
# [1] = molecular target: Glycogen synthase kinase-3 alpha (Homo sapiens) (UniProt P49840); test: Inhibition of GSK3alpha at 10 uM
# Method in brief: (§1)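 Serine/threonine kinase profiling by an outside contract service following manufacturer protocols, ATP at Km for each enzyme; percent inhibition at 10 μM.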
# [2] = molecular target: Mitogen-activated protein kinase 9 (Homo sapiens) (UniProt P45984); test: Inhibition of JNK2 at 10 uM; method in brief: as §1
# [3] = molecular target: Ephrin type-A receptor 2 (Homo sapiens) (UniProt P29317); test: Inhibition of EPHA2 at 10 uM by ELISA based method
# Method in brief: (§2)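 Tyrosine kinase profiling by ELISA-based method, ATP at Km for each enzyme; percent inhibition at 10 μM, mean of at least two independent tests.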
# [4] = molecular target: Mitogen-activated protein kinase 14 (Homo sapiens) (UniProt Q16539); test: Inhibition of p38alpha at 10 uM; method in brief: as §1
# Sequence of Mitogen-activated protein kinase 14 (Homo sapiens) (Q16539 whole entry): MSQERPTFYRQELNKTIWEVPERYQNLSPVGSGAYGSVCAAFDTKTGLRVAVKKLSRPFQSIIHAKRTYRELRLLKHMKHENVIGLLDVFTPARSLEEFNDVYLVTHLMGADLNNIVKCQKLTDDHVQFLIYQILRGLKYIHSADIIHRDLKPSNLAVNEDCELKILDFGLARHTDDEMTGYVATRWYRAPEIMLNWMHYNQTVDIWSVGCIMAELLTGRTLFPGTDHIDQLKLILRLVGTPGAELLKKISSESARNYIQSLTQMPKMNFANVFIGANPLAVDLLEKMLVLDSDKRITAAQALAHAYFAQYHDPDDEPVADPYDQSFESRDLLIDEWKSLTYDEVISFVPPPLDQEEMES
# [5] = molecular target: Vascular endothelial growth factor receptor 1 (Homo sapiens) (UniProt P17948); test: Inhibition of Flt1 at 10 uM by ELISA based method; method in brief: as §2
# [6] = molecular target: Platelet-derived growth factor receptor beta (Homo sapiens) (UniProt P09619); test: Inhibition of PDGFRbeta at 10 uM by ELISA based method; method in brief: as §2
# [7] = tested on: HCT-116; test: Antiproliferative activity against human HCT116 cells over expressing RSK2 at 100 uM after 48 hrs by MTT assay; type: functional; details: HCT-116, 48 h
# Method in brief: (§3)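 Formazan dissolved in DMSO, absorbance read at 570 nm. Inhibition = (1 − A570 compound/A570 control)×100. Screening concentration 100 μM (control 10 μM). IC50 from curves, ≥3 independent tests, attempted when inhibition at 100 μM exceeded 40%.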
# [8] = molecular target: Proto-oncogene tyrosine-protein kinase receptor Ret (Homo sapiens) (UniProt P07949); test: Inhibition of RET at 10 uM by ELISA based method; method in brief: as §2
# [9] = tested on: HCT-116; test: Antiproliferative activity against human HCT116 cells over expressing RSK2 after 48 hrs by MTT assay; type: functional, cell-based; details: HCT-116, 48 h; method in brief: as §3
# [10] = molecular target: Fibroblast growth factor receptor 1 (Homo sapiens) (UniProt P11362); test: Inhibition of FGFR1 at 10 uM by ELISA based method; method in brief: as §2
# [11] = molecular target: Platelet-derived growth factor receptor alpha (Homo sapiens) (UniProt P16234); test: Inhibition of PDGFRalpha at 10 uM by ELISA based method; method in brief: as §2
# [12] = molecular target: Proto-oncogene tyrosine-protein kinase Src (Homo sapiens) (UniProt P12931); test: Inhibition of c-Src at 10 uM by ELISA based method; method in brief: as §2
# Sequence of Proto-oncogene tyrosine-protein kinase Src (Homo sapiens) (P12931 2-536 limits assumed): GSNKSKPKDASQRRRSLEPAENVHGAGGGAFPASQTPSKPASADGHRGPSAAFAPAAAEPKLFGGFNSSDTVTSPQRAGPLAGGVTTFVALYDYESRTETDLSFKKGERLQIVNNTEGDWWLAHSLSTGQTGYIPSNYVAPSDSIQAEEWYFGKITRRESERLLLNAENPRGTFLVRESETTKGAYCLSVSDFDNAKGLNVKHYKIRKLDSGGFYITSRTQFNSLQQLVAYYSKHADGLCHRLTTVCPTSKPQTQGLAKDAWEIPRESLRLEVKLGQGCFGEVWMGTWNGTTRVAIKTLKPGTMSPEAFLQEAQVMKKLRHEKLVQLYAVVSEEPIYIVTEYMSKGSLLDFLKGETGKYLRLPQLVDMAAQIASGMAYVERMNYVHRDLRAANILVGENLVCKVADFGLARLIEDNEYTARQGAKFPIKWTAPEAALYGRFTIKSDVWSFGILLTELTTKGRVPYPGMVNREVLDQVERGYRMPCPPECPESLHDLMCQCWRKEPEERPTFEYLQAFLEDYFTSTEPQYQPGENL
# [13] = tested on: MDA-MB-231; test: Antiproliferative activity against human MDA-MB-231 cells over expressing RSK2 after 48 hrs by MTT assay; type: functional, cell-based; details: MDA-MB-231, 48 h; method in brief: as §3
# [14] = tested on: MCF7; test: Antiproliferative activity against human MCF7 cells over expressing RSK2 after 48 hrs by MTT assay; type: functional, cell-based; details: MCF7, 48 h; method in brief: as §3
# [15] = tested on: MDA-MB-231; test: Antiproliferative activity against human MDA-MB-231 cells over expressing RSK2 at 100 uM after 48 hrs by MTT assay; type: functional; details: MDA-MB-231, 48 h; method in brief: as §3
# [16] = molecular target: Serine/threonine-protein kinase pim-1 (Homo sapiens) (UniProt P11309); test: Inhibition of PIM1 at 10 uM; method in brief: as §1
# [17] = molecular target: Vascular endothelial growth factor receptor 2 (Homo sapiens) (UniProt P35968); test: Inhibition of KDR at 10 uM by ELISA based method; method in brief: as §2
# [18] = molecular target: Epidermal growth factor receptor (Homo sapiens) (UniProt P00533); test: Inhibition of EGFR at 10 uM by ELISA based method; method in brief: as §2
# Sequence of Epidermal growth factor receptor (Homo sapiens) (P00533 whole entry): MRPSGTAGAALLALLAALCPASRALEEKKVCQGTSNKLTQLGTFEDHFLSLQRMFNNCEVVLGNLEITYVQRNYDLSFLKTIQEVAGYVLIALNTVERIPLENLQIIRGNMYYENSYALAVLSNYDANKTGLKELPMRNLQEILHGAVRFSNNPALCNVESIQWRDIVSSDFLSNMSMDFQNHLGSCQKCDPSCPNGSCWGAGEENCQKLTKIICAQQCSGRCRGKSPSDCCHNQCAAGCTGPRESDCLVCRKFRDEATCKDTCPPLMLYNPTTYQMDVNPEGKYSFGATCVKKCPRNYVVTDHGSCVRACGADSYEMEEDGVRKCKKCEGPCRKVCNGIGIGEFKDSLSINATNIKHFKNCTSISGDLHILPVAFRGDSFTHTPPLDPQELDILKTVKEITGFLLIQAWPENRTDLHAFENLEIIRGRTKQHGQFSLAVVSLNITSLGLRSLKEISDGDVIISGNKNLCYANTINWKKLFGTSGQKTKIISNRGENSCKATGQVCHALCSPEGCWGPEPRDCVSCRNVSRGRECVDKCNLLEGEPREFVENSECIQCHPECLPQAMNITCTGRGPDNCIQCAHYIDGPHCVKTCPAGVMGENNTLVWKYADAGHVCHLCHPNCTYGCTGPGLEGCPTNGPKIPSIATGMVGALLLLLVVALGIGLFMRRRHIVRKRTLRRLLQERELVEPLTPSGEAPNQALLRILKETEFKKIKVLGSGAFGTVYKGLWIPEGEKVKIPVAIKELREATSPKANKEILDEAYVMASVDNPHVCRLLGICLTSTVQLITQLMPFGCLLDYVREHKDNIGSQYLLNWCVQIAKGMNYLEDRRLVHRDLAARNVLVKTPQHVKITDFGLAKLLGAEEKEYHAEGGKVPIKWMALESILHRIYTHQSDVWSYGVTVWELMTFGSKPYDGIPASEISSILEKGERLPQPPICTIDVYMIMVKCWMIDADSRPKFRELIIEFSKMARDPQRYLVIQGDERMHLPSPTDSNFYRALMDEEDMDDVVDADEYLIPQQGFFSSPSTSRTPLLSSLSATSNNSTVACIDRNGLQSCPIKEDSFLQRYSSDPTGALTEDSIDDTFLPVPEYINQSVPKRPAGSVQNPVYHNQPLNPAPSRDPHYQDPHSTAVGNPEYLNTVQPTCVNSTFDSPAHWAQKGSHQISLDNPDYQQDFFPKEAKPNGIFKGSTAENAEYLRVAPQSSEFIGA
# [19] = molecular target: Mitogen-activated protein kinase 3 (Homo sapiens) (UniProt P27361); test: Inhibition of ERK1 at 10 uM; method in brief: as §1
# [20] = molecular target: T1, Ribosomal protein S6 kinase alpha-3 (Homo sapiens, UniProt P51812); test: Inhibition of RSK2 at 10 uM
# T1 sequence (P51812 whole entry): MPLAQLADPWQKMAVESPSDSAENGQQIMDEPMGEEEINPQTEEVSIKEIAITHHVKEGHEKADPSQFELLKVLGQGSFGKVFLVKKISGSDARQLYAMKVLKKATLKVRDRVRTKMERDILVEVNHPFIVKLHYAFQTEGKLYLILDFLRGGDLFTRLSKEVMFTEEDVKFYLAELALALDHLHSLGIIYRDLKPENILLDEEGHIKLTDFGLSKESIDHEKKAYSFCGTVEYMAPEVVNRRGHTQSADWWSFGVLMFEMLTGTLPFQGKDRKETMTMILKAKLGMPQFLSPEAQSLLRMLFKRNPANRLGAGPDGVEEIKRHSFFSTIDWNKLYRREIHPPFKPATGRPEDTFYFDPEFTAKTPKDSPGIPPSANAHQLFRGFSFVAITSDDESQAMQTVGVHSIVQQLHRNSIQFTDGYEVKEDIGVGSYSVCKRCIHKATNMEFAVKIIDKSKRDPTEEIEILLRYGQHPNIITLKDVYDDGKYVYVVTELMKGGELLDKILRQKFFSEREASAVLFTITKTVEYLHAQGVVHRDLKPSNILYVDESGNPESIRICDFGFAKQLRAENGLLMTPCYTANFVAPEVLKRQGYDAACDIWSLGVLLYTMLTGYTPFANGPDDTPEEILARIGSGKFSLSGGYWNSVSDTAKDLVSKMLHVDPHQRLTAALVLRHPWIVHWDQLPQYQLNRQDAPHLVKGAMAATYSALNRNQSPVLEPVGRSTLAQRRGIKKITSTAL
# Method in brief: (§4)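 Recombinant RSK2 (20 ng) preincubated 20 min at room temperature with compound in HEPES pH 7.4 buffer (MgCl2, EGTA, Tween 20, BGG) with 25 μM S6 peptide; started with ATP (10 μM final), 60 min at room temperature. ADP Quest fluorescence read at ex 530/em 590 nm. IC50 from curves of ≥3 independent tests, measured when inhibition at 10 μM exceeded 30%.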
# [21] = molecular target: Tyrosine-protein kinase ABL1 (Homo sapiens) (UniProt P00519); test: Inhibition of ABL at 10 uM by ELISA based method; method in brief: as §2
# [22] = tested on: MDA-MB-231; test: Antimigratory activity against human MDA-MB-231 cells at 5 uM after 48 hrs by wound-healing assay; type: functional, cell-based
# Method in brief: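 MDA-MB-231 grown 24 h to confluence in six-well plates, monolayer scratched with a pipet tip, washed, then kept in serum-free DMEM with compound (0.5 and 5 μM) for 48 h; migration photographed by phase-contrast microscopy at 0 and 48 h.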
# [23] = molecular target: Ribosomal protein S6 kinase alpha-5 (Homo sapiens) (UniProt O75582); test: Inhibition of MSK1 at 10 uM; method in brief: as §1
# [24] = molecular target: Protein kinase C alpha type (Homo sapiens) (UniProt P17252); test: Inhibition of PKCalpha at 10 uM; method in brief: as §1
# [25] = molecular target: Mast/stem cell growth factor receptor Kit (Homo sapiens) (UniProt P10721); test: Inhibition of c-Kit at 10 uM by ELISA based method; method in brief: as §2
# Sequence of Mast/stem cell growth factor receptor Kit (Homo sapiens) (P10721 whole entry): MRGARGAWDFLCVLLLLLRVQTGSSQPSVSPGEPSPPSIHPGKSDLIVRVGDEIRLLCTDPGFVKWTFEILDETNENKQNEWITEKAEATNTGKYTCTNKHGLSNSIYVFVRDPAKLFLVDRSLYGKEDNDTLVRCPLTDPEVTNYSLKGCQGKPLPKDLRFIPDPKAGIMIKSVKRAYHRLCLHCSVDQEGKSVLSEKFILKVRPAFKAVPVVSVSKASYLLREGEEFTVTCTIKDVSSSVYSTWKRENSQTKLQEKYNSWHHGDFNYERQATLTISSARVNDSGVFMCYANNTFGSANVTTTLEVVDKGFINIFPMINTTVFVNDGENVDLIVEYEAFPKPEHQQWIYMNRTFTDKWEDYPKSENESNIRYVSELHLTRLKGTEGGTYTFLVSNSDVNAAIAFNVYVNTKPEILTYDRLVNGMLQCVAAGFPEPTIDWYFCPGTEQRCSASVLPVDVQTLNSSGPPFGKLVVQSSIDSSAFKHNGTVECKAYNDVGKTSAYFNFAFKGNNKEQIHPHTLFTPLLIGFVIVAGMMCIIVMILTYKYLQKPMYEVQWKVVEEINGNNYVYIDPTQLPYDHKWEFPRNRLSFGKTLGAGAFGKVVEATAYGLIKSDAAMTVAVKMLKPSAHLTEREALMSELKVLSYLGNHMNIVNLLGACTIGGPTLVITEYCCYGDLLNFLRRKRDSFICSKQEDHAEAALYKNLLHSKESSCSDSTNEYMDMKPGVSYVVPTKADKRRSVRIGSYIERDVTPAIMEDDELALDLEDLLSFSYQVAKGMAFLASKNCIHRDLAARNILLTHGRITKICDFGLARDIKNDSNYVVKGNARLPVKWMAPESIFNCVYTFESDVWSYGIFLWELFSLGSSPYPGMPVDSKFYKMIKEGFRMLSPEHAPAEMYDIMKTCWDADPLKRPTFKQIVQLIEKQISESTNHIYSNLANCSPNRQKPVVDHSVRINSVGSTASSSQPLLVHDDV
# [26] = molecular target: RAC-alpha serine/threonine-protein kinase (Homo sapiens) (UniProt P31749); test: Inhibition of AKT1 at 10 uM; method in brief: as §1
# [27] = tested on: MCF7; test: Antiproliferative activity against human MCF7 cells over expressing RSK2 at 100 uM after 48 hrs by MTT assay; type: functional; details: MCF7, 48 h; method in brief: as §3
# [28] = molecular target: Ribosomal protein S6 kinase beta-1 (Homo sapiens) (UniProt P23443); test: Inhibition of p70S6K at 10 uM; method in brief: as §1
# Sequence of Ribosomal protein S6 kinase beta-1 (Homo sapiens) (P23443 whole entry, looked up): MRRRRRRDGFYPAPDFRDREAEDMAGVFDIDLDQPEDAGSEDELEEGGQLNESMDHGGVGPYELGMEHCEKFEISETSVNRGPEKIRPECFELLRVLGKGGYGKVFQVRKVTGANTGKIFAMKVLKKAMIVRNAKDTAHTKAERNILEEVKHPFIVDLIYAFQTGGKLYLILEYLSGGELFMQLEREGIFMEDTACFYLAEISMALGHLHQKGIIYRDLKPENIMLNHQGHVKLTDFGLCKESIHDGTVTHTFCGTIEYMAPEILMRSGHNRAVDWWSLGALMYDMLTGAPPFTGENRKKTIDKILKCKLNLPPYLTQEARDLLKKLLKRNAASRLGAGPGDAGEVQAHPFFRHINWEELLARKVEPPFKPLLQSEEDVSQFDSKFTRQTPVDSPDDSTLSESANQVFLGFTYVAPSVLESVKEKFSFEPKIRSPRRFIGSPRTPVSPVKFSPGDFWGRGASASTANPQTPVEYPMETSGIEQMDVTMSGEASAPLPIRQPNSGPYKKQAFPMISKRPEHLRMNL
# [29] = molecular target: T1, Ribosomal protein S6 kinase alpha-3; test: Inhibition of RSK2 after 60 mins; method in brief: as §4
# [30] = molecular target: 3-phosphoinositide-dependent protein kinase 1 (Homo sapiens) (UniProt O15530); test: Inhibition of PDK1 at 1 uM
# [31] = molecular target: Mitogen-activated protein kinase 1 (Homo sapiens) (UniProt P28482); test: Inhibition of ERK2 at 1 uM
# [32] = tested on: MDA-MB-231; test: Antiproliferative activity against human MDA-MB-231 cells over expressing RSK2 at 10 uM after 48 hrs by MTT assay; type: functional; details: MDA-MB-231, 48 h
# [33] = tested on: HCT-116; test: Antiproliferative activity against human HCT116 cells over expressing RSK2 at 10 uM after 48 hrs by MTT assay; type: functional; details: HCT-116, 48 h
# [34] = molecular target: Protein kinase C alpha type (Homo sapiens) (UniProt P17252); test: Inhibition of PKCalpha at 1 uM
# [35] = molecular target: Mitogen-activated protein kinase 8 (Homo sapiens) (UniProt P45983); test: Inhibition of JNK1 at 1 uM
# [36] = molecular target: Mitogen-activated protein kinase 14 (Homo sapiens) (UniProt Q16539); test: Inhibition of p38alpha at 1 uM
# [37] = tested on: MCF7; test: Antiproliferative activity against human MCF7 cells over expressing RSK2 at 10 uM after 48 hrs by MTT assay; type: functional; details: MCF7, 48 h
# [38] = molecular target: T1, Ribosomal protein S6 kinase alpha-3; details: 1 uM
# [39] = molecular target: Ribosomal protein S6 kinase beta-1 (Homo sapiens) (UniProt P23443); test: Inhibition of p70S6K at 1 uM
# [40] = molecular target: Ribosomal protein S6 kinase alpha-5 (Homo sapiens) (UniProt O75582); details: 1 uM
smiles,measurement,setting,value
Cc1c(N)ccc2[nH]c(-c3ccc(N)cc3)nc12,inhibition,[1],3.5%
same,inhibition,[2],-1.4%
same,inhibition,[3],24%
same,inhibition,[4],2.7%
same,inhibition,[5],12.5%
same,inhibition,[6],62.8%
same,inhibition at 100 µM,[7],89.6%
same,inhibition,[8],0.6%
same,IC50,[9],30.2 µM
same,inhibition,[10],15.5%
same,inhibition,[11],1.4%
same,inhibition,[12],8.2%
same,IC50,[13],16.1 µM
same,IC50,[14],25.5 µM
same,inhibition at 100 µM,[15],89.2%
same,inhibition,[16],86.8%
same,inhibition,[17],21.9%
same,inhibition,[18],44.9%
same,inhibition,[19],-4.4%
same,inhibition,[20],95.5%
same,inhibition,[21],7.4%
same,Activity,[22],Active
same,inhibition,[23],3.1%
same,inhibition,[24],-0.4%
same,inhibition,[25],11.5%
same,inhibition,[26],-2.5%
same,inhibition at 100 µM,[27],98.3%
same,inhibition,[28],6.2%
Cc1c(N)ccc2nc(-c3ccc(N)cc3)[nH]c12,IC50,[29],0.32 µM
Cc1c(O)ccc(/N=N/c2ccc(S(=O)(=O)O)cc2)c1C,IC50,[29],15.1 µM
N#Cc1nc(/N=N/c2ccccc2)[nH]c1O,inhibition at 100 µM,[7],4.8%
same,IC50,[29],7.04 µM
same,inhibition at 100 µM,[15],12.1%
same,inhibition at 100 µM,[27],0%
O=C1c2ccccc2C(=O)N1CNc1ccc(N2CCOCC2)cc1,inhibition at 100 µM,[7],13.2%
same,IC50,[29],0.95 µM
same,inhibition at 100 µM,[15],6.89%
same,inhibition at 100 µM,[27],31.2%
COc1cc(/C=N/n2cnnc2)cc(I)c1O,IC50,[29],16.2 µM
O=C1NC(=O)C(=NNc2ccc(O)cc2)C(=O)N1,inhibition at 100 µM,[7],49.1%
same,IC50,[9],> 100 µM
same,IC50,[29],1.58 µM
same,IC50,[13],9.69 µM
same,IC50,[14],15.6 µM
same,inhibition at 100 µM,[15],97.9%
same,inhibition at 100 µM,[27],85.8%
Nc1nc2nc(O)nc(O)c2s1,IC50,[29],9.99 µM
Cn1cc(C2=C(c3cn(CCCSC(=N)N)c4ccccc34)C(=O)NC2=O)c2ccccc21 [BISINDOLYLMALEIMIDE IX],inhibition,[30],16%
same,inhibition,[3],70.7%
same,inhibition,[5],73.2%
same,inhibition,[6],32.4%
same,inhibition,[8],71.8%
same,IC50,[9],0.84 µM
same,inhibition,[10],61.2%
same,inhibition,[11],32.6%
same,IC50,[29],0.01 µM
same,inhibition,[31],3%
same,inhibition,[12],37.4%
same,IC50,[13],1.77 µM
same,inhibition at 10 µM,[32],97.1%
same,IC50,[14],1.96 µM
same,inhibition at 10 µM,[33],95.2%
same,inhibition,[34],97%
same,inhibition,[17],74.4%
same,inhibition,[35],5%
same,inhibition,[18],36.6%
same,inhibition,[36],16%
same,inhibition,[21],37.9%
same,inhibition at 10 µM,[37],95.3%
same,inhibition,[38],98%
same,inhibition,[39],94%
same,inhibition,[40],98%
same,inhibition,[25],58%

# — ChEMBL document CHEMBL1773035, “SHAFTS: a hybrid approach for 3D molecular similarity calculation. 2. Prospective case study in the discovery of diverse p90 ribosomal S6 protein kinase 2 inhibitors to suppress cell migration” (J Med Chem, 2011)
